Screening results from PubChem BioAssay.
Compounds with a hit are over-represented: about 2.4% of the library has one in this group of screens.
NPY-Y1 PAM-ag: human NPY-Y1 potentiation or agonism, primary screen; P25929; NPY-Y1 expressing cells, potentiator/agonist activation; activation, % at 3.6 µM; hit rate 0.37% among 220,000; AID 1304; in the data active means activation above about 33%, passing the limit was not always enough;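 further: cells stimulated with NPY at EC10 then isoproterenol at EC100; 0% = low agonist plus stimulus and 100% = saturating agonist plus stimulus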
S1P4 antagonist: antagonists of human S1P4 receptor | O95977 | S1P4-expressing cells, antagonist mode, reporter read-out | inhibition, % at 4.98 µM | hit rate 0.26% among 220,000; in the data active means inhibition above about 29%;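 further: 0% = wells stimulated with agonist and 100% = vehicle wells without agonist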
Target sequence (O95977 whole entry, looked up): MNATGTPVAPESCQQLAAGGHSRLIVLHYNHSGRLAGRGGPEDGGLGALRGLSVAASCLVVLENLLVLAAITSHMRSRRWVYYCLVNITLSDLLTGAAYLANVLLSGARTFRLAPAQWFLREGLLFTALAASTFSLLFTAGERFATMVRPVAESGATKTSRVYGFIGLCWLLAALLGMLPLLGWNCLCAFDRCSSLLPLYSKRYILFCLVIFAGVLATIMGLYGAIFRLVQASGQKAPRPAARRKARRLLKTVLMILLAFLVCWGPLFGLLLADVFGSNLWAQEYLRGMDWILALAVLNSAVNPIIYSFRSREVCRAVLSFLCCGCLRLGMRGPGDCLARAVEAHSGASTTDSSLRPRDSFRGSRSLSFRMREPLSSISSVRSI
NPY-Y2 antag: antagonists of human neuropeptide Y receptor Y2; P49146; AID 793; inhibition, % at 2.7 µM; hit rate 0.99% among 140,000; NPY-Y2 expressing cells, antagonist mode;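 further: 0% = vehicle with agonist challenge and 100% = reference antagonist with challenge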
Target sequence (P49146 whole entry, looked up): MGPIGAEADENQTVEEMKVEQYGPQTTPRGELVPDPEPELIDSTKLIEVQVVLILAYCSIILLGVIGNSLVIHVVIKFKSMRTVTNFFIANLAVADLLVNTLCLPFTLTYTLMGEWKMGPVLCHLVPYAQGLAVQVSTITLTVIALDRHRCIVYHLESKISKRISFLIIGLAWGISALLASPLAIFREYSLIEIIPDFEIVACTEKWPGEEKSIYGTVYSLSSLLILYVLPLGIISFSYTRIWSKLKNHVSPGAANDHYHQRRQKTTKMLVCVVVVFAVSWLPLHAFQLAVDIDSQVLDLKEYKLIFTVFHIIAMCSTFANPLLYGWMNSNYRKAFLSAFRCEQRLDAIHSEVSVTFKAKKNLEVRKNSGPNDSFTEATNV
NPY-Y2 PAM-ag: potentiators or agonists of human neuropeptide Y receptor Y2 | P49146 | cells expressing NPY-Y2, potentiator/agonist read-out | activation, % at 3.6 µM | hit rate 0.45% among 220,000 | AID 1359; in the data active means activation above about 27%;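 further: cells stimulated with NPY near EC25 plus isoproterenol at EC100; 0% = vehicle plus submaximal agonist and 100% = vehicle plus saturating agonist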
S1P4 agonist: agonists of human S1P4 receptor; O95977; S1P4-expressing cell line, agonist reporter assay; activation, % at 4.98 µM; hit rate 0.35% among 220,000; in the data active means activation above about 11%;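 further: 0% = DMSO vehicle and 100% = reference agonist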
NPY-Y1 antag: antagonists of human neuropeptide Y receptor Y1; hit rate 1% among 200,000; P25929; inhibition, % at 3.6 µM; AID 1040; HEK293-CNG Y1 cells, membrane potential fluorescence; NPY at EC95, then isoproterenol;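 active means inhibition above the campaign mean inhibition of all tested compounds plus 3 SD, cut at about 20% in these data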;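 further: 0% = DMSO wells given NPY plus isoproterenol and 100% = isoproterenol alone without NPY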
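Material: HEK293 Y1/CNG channel cell line | Also added: NPY (25 nM), isoproterenol (1 µM), Ro 20-1724 (25 µM) | Compound: One concentration, 3.6 µM, in 0.4% DMSO | Schedule: 3 h dye uptake, 1 h room-temperature compound, 45 min post-isoproterenol | Signal: Membrane-potential fluorescent dye readout | Read-out: % inhibition of NPY effect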
NPY1 antag conf: human NPY-Y1 antagonism, confirmation; shares compounds with NPY-Y1 antag; HEK293-CNG NPY-Y1, membrane potential fluorescence, cAMP; NPY challenge against isoproterenol-raised cAMP; inhibition, % at 3.6 µM; hit rate 21% among 1,200; AID 1254; in the data active means inhibition above about 20%;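 further: 0% = vehicle with agonist plus stimulus and 100% = stimulus alone without agonist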
NPY2 antag ctr: antagonizes human NPY-Y2, counter-screen to NPY-Y1 antagonists. HEK293 NPY-Y2 CNG membrane potential fluorescence, antagonism; cells given NPY, then isoproterenol. AID 1255. inhibition, % at 3.6 µM. shares compounds with NPY-Y1 antag. hit rate 28% among 1,200;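 further: 0% = DMSO with agonist challenge and 100% = reference antagonist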
An asterisk follows results filed as active. Unless noted, no stated cut-off is given here; in the data, active means inhibition above about 17%; inactive means the rest.

Cc1nn(Cc2ccc(F)cc2)c(C)c1NC(=O)c1cc(-c2ccc3c(c2)OCO3)on1 was read as NPY-Y1 PAM-ag -5.5, S1P4 antagonist -4.1, NPY-Y2 antag 2.9, NPY-Y2 PAM-ag 1.4, S1P4 agonist -0.3 and NPY-Y1 antag -1.2.
For CCCCCC(=O)Nc1ccccc1N1CCOCC1 the results were NPY-Y1 PAM-ag 2.9, S1P4 antagonist 6.9, NPY-Y2 antag 0.1, NPY-Y2 PAM-ag -2.5, S1P4 agonist 0.2 and NPY-Y1 antag -2.9.
COc1ccc(C(=O)Nc2ccc(Cl)cc2C(=O)NCc2ccco2)cc1OC was read as NPY-Y1 PAM-ag -160.0, S1P4 antagonist -4.5, NPY-Y2 antag 15.8, NPY-Y2 PAM-ag -155.6, S1P4 agonist 2.3, NPY-Y1 antag 24.5*, NPY1 antag conf 24.7* and NPY2 antag ctr 24.0*.
COC(=O)c1ccc(OCC2c3cc(OC)c(OC)cc3CCN2C(=O)c2ccco2)cc1 (configuration not stated) was read as NPY-Y1 PAM-ag -29.8, S1P4 antagonist 14.4, NPY-Y2 antag 14.4, NPY-Y2 PAM-ag -15.2, S1P4 agonist 0.3, NPY-Y1 antag 22.2*, NPY1 antag conf 19.7 and NPY2 antag ctr 18.3*.
For CCN(CC)S(=O)(=O)c1ccc(Cl)c(NC(=O)CCCCl)c1 the results were NPY-Y1 PAM-ag 16.7, S1P4 antagonist -5.6, NPY-Y2 PAM-ag -15.8 and S1P4 agonist 1.2.
NC(=O)C1=C[C@H](c2ccccc2)C[C@H](OCc2ccc(CO)cc2)O1 was read as NPY-Y1 PAM-ag -7.7, S1P4 antagonist 19.1, NPY-Y2 PAM-ag -14.5, S1P4 agonist -2.4 and NPY-Y1 antag 4.4.
`CC1=C(C#N)C(Nc2cccc(C)n2)(C(F)(F)F)C(=O)N1` (configuration not stated) gave NPY-Y1 PAM-ag -17.6, S1P4 antagonist -10.0, NPY-Y2 antag 0.6, NPY-Y2 PAM-ag -11.8, S1P4 agonist 1.0 and NPY-Y1 antag 1.6.
C=CCN(C(=O)CSc1nc2c(sc3ccccc32)c(=O)n1CCN(CC)CC)c1ccccc1 was read as NPY-Y1 PAM-ag -16.9, S1P4 antagonist -17.9, NPY-Y2 PAM-ag -8.7, S1P4 agonist 2.5, NPY-Y1 antag 23.2*, NPY1 antag conf 43.8* and NPY2 antag ctr 64.9*.
O=S(=O)(NC(=NCCc1ccc(Cl)cc1)c1ccccc1Cl)c1cccs1 was read as NPY-Y1 PAM-ag 7.7, S1P4 antagonist 15.9, NPY-Y2 PAM-ag -17.2, S1P4 agonist 0.7 and NPY-Y1 antag 6.1.
`CCc1ccc(NC(=O)CSc2nc3ccccc3c(=O)n2CCCN2CCC(C)CC2)cc1` gave NPY-Y1 PAM-ag -38.4, S1P4 antagonist 7.7, NPY-Y2 PAM-ag -15.3, S1P4 agonist 0.1, NPY-Y1 antag 37.6*, NPY1 antag conf 47.4* and NPY2 antag ctr 50.6*.
Screening COc1ccc(CC(NC(C)=O)C(=O)NC2CCN(C(=O)NCc3ccccc3)CC2)cc1 (configuration not stated) returned NPY-Y1 PAM-ag 11.8, S1P4 antagonist -14.9, NPY-Y2 antag 0.7, NPY-Y2 PAM-ag 6.7, S1P4 agonist 1.9 and NPY-Y1 antag -0.7.
`CCOc1ccc(N=C(NN)c2ccc3ccccc3n2)cc1` gave NPY-Y1 PAM-ag -39.7, S1P4 antagonist -17.5, NPY-Y2 antag 11.3, NPY-Y2 PAM-ag -19.6, S1P4 agonist 2.5, NPY-Y1 antag 23.6*, NPY1 antag conf 3.5 and NPY2 antag ctr 7.6.
For CCc1ccc2nc(NC(=O)CCCc3cccs3)sc2c1 the results were NPY-Y1 PAM-ag -39.1, S1P4 antagonist 1.8, NPY-Y2 antag 6.5, NPY-Y2 PAM-ag -21.2, S1P4 agonist 1.5, NPY-Y1 antag 23.5*, NPY1 antag conf 11.1 and NPY2 antag ctr 8.1.
COCCNC(=O)Cc1ccc(Br)cc1 was read as NPY-Y1 PAM-ag -10.5, S1P4 antagonist 6.1, NPY-Y2 antag 1.2, NPY-Y2 PAM-ag 5.1, S1P4 agonist -0.6 and NPY-Y1 antag 2.9.
Cc1csc2c(NCCCN3CCOCC3)ncnc12 was read as NPY-Y1 PAM-ag -6.6, S1P4 antagonist -3.4, NPY-Y2 PAM-ag -10.6 and S1P4 agonist -0.1.
COc1nc(OC)nc(N2CCC(C(=O)Nc3cccc4ccccc34)CC2)n1 was read as NPY-Y1 PAM-ag -35.0, S1P4 antagonist -2.1, NPY-Y2 antag 10.6, NPY-Y2 PAM-ag -9.5, S1P4 agonist 1.1, NPY-Y1 antag 35.0*, NPY1 antag conf 12.6 and NPY2 antag ctr 13.8.
`CN(C)/C=C/C(=O)c1nnn(C2CCCCC2)c1NC1CCCCC1` gave NPY-Y1 PAM-ag -31.9, S1P4 antagonist -15.4, NPY-Y2 antag 14.2, NPY-Y2 PAM-ag 8.1, S1P4 agonist 1.9, NPY-Y1 antag 22.0*, NPY1 antag conf -2.9 and NPY2 antag ctr 8.6.
`CCC1CCCCN1Cc1ccc(CNS(=O)(=O)c2ccc3c(c2)oc(=O)n3C)o1` (configuration not stated) gave NPY-Y1 PAM-ag -6.4, S1P4 antagonist -14.6, NPY-Y2 antag 0.9, NPY-Y2 PAM-ag -13.6, S1P4 agonist -0.1 and NPY-Y1 antag 4.2.
Cc1cc2c(=O)n(Cc3ccco3)c(SCC(=O)N3CCCc4ccccc43)nc2s1 was read as NPY-Y1 PAM-ag -8.4, S1P4 antagonist -3.3, NPY-Y2 antag 8.3, NPY-Y2 PAM-ag -11.9, S1P4 agonist 0.1, NPY-Y1 antag 22.2*, NPY1 antag conf 0.9 and NPY2 antag ctr 3.5.
Screening CN(C)c1cc(NC(=O)CNC(C)(C)CC(C)(C)C)c2ccccc2n1 returned NPY-Y1 PAM-ag -46.1, S1P4 antagonist -14.3, NPY-Y2 PAM-ag -24.2, S1P4 agonist 0.3, NPY-Y1 antag 27.7*, NPY1 antag conf 23.4* and NPY2 antag ctr 41.6*.
Screening c1ccc(-c2nc(Sc3ncnc4c3cnn4-c3ccccc3)n[nH]2)cc1 returned NPY-Y1 PAM-ag -51.2, S1P4 antagonist 2.5, NPY-Y2 antag 6.2, NPY-Y2 PAM-ag -33.3, S1P4 agonist -0.9, NPY-Y1 antag 25.8*, NPY1 antag conf 7.4 and NPY2 antag ctr 8.8.
For C=CCNCCCCOc1c(Cl)cc(C)cc1Br the results were NPY-Y1 PAM-ag -34.6, S1P4 antagonist 0.6, NPY-Y2 antag 10.5, NPY-Y2 PAM-ag -19.0, S1P4 agonist -0.6, NPY-Y1 antag 20.8*, NPY1 antag conf 11.7 and NPY2 antag ctr 17.8*.
Screening C=C(C)CSc1nnc(-c2cccc(S(=O)(=O)N(C)C)c2)n1-c1cc(OC)ccc1OC returned NPY-Y1 PAM-ag -17.8, S1P4 antagonist -15.3, NPY-Y2 antag 15.5, NPY-Y2 PAM-ag -0.9, S1P4 agonist 1.0, NPY-Y1 antag 26.4*, NPY1 antag conf 10.6 and NPY2 antag ctr 10.4.
